Results taken from ChEMBL document CHEMBL4619746, “Discovery and biological evaluation of proteolysis targeting chimeras (PROTACs) as an EGFR degraders based on osimertinib and lenalidomide” (Bioorg Med Chem Lett, 2020).
pIC50: −log10 of the molar value. Calls of active or inactive are those of the source. No cut-off for these calls is given here.

How the values were obtained:
PC-9 [1] = test: Antiproliferative activity against human PC9 cells harboring EGFRDel19 mutant by MTT assay; type: functional, cell-based
How it was run: (§1)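 MTT proliferation read-out in human NSCLC lines: PC9 (EGFR Del19), HCC827 (EGFR Del E746-A750) and H1975 (EGFR L858R/T790M). IC50 values are in μM and reported as mean ± SD from n = 3.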

[2] = system: Protein cereblon/Epidermal growth factor receptor (Homo sapiens), P00533+Q96SW2 [UNDEFINED MUTATION]; test: Protac activity at CRBN/EGFR exon 19 deletion mutant in human PC9 cells assessed as increase in degradation of EGFR at 10 uM incubated for 24 hrs by Western blot analysis; type: cell-based; conditions: PC-9
How it was run: (§2)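 PC9 (EGFR Del19) and H1975 (EGFR L858R/T790M) cells exposed to 10 μM compound for 24 h. Cell lysates analysed for EGFR protein by western blot.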

NCI-H1975 = test: Antiproliferative activity against human NCI-H1975 cells harboring EGFR L858R/T790M double mutant by MTT assay; type: functional, cell-based; how it was run: as §1
[3] = system: Protein cereblon/Epidermal growth factor receptor (Homo sapiens), P00533+Q96SW2 [L858R,T790M]; test: Protac activity at CRBN/EGFR L858R/T790M mutant in human H1975 cells assessed as induction of degradation of EGFR at 10 uM incubated for 24 hrs by Western blot analysis; type: cell-based; how it was run: as §2
HCC827 = test: Antiproliferative activity against human HCC827 cells harboring EGFRDel19 mutant by MTT assay; type: functional, cell-based; how it was run: as §1
[4] = system: Protein cereblon/Epidermal growth factor receptor (Homo sapiens), P00533+Q96SW2 [UNDEFINED MUTATION]; test: Protac activity at CRBN/EGFR exon 19 deletion mutant in human PC9 cells assessed as induction of degradation of EGFR assessed as fold change in EGFR protein expression at 0.3 uM incubated for 48 hrs by Western blot analysis relative to control (reference value: 1); type: cell-based; conditions: PC-9
How it was run: (§3)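 Time course in PC9 cells at a fixed 0.3 μM. Cells harvested at the indicated time points and EGFR protein quantified by western blot relative to control.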

[5] = system: Protein cereblon/Epidermal growth factor receptor (Homo sapiens), P00533+Q96SW2 [UNDEFINED MUTATION]; test: Protac activity at CRBN/EGFR exon 19 deletion mutant in human PC9 cells assessed as induction of degradation of EGFR assessed as fold change in EGFR protein expression at 0.3 uM incubated for 12 hrs by Western blot analysis relative to control (reference value: 1); type: cell-based; conditions: PC-9; how it was run: as §3
[6] = system: Protein cereblon/Epidermal growth factor receptor (Homo sapiens), P00533+Q96SW2 [UNDEFINED MUTATION]; test: Protac activity at CRBN/EGFR exon 19 deletion mutant in human PC9 cells assessed as induction of degradation of EGFR assessed as fold change in EGFR protein expression at 0.3 uM incubated for 24 hrs by Western blot analysis relative to control (reference value: 1); type: cell-based; conditions: PC-9; how it was run: as §3
[7] = system: Protein cereblon/Epidermal growth factor receptor (Homo sapiens), P00533+Q96SW2 [UNDEFINED MUTATION]; test: Protac activity at CRBN/EGFR exon 19 deletion mutant in human PC9 cells assessed as induction of degradation of EGFR by measuring fold change in EGFR protein expression at 10 uM incubated for 6 hrs by Western blot analysis relative to control (reference value: 1); type: cell-based; conditions: PC-9
How it was run: (§4)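 PC9 cells (EGFR Del19) exposed for 6 h to six concentrations from 0.1 μM to 10 μM. EGFR protein measured by western blot relative to untreated control. DC50 and Dmax derived from the concentration-response.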

[8] = system: Protein cereblon/Epidermal growth factor receptor (Homo sapiens), P00533+Q96SW2 [UNDEFINED MUTATION]; test: Protac activity at CRBN/EGFR exon 19 deletion mutant in human PC9 cells assessed as induction of degradation of EGFR by measuring fold change in EGFR protein expression at 3 uM incubated for 6 hrs by Western blot analysis relative to control (reference value: 1); type: cell-based; conditions: PC-9; how it was run: as §4
[9] = system: Protein cereblon/Epidermal growth factor receptor (Homo sapiens), P00533+Q96SW2 [UNDEFINED MUTATION]; test: Protac activity at CRBN/EGFR exon 19 deletion mutant in human PC9 cells assessed as induction of degradation of EGFR assessed as fold change in EGFR protein expression at 0.3 uM incubated for 1 hr by Western blot analysis relative to control (reference value: 1); type: cell-based; conditions: PC-9; how it was run: as §3
[10] = system: Protein cereblon/Epidermal growth factor receptor (Homo sapiens), P00533+Q96SW2 [UNDEFINED MUTATION]; test: Protac activity at CRBN/EGFR exon 19 deletion mutant in human PC9 cells assessed as induction of degradation of EGFR assessed as fold change in EGFR protein expression at 0.3 uM incubated for 3 hrs by Western blot analysis relative to control (reference value: 1); type: cell-based; conditions: PC-9; how it was run: as §3
[11] = system: Protein cereblon/Epidermal growth factor receptor (Homo sapiens), P00533+Q96SW2 [UNDEFINED MUTATION]; test: Protac activity at CRBN/EGFR exon 19 deletion mutant in human PC9 cells assessed as induction of degradation of EGFR by measuring fold change in EGFR protein expression at 1 uM incubated for 6 hrs by Western blot analysis relative to control (reference value: 1); type: cell-based; conditions: PC-9; how it was run: as §4
[12] = system: Protein cereblon/Epidermal growth factor receptor (Homo sapiens), P00533+Q96SW2 [UNDEFINED MUTATION]; test: (§5) Protac activity at CRBN/EGFR exon 19 deletion mutant in human PC9 cells assessed as induction of degradation of EGFR incubated for 6 hrs by Western blot analysis; type: cell-based; conditions: PC-9; how it was run: as §4
[13] = molecular target: Protein cereblon/Epidermal growth factor receptor (Homo sapiens, UniProt P00533+Q96SW2); test: as §5; type: cell-based; conditions: pc-9; how it was run: as §4
[14] = system: Protein cereblon/Epidermal growth factor receptor (Homo sapiens), P00533+Q96SW2 [UNDEFINED MUTATION]; test: Protac activity at CRBN/EGFR exon 19 deletion mutant in human PC9 cells assessed as induction of degradation of EGFR at 0.3 uM incubated for 6 hrs by Western blot analysis relative to control; type: cell-based; conditions: PC-9; how it was run: as §3
[15] = system: Protein cereblon/Epidermal growth factor receptor (Homo sapiens), P00533+Q96SW2 [UNDEFINED MUTATION]; test: Protac activity at CRBN/EGFR exon 19 deletion mutant in human PC9 cells assessed as induction of degradation of EGFR by measuring fold change in EGFR protein expression at 0.3 uM incubated for 6 hrs by Western blot analysis relative to control (reference value: 1); type: cell-based; conditions: PC-9; how it was run: as §4
[16] = system: Protein cereblon/Epidermal growth factor receptor (Homo sapiens), P00533+Q96SW2 [UNDEFINED MUTATION]; test: Protac activity at CRBN/EGFR exon 19 deletion mutant in human PC9 cells assessed as induction of degradation of EGFR by measuring fold change in EGFR protein expression at 0.1 uM incubated for 6 hrs by Western blot analysis relative to control (reference value: 1); type: cell-based; conditions: PC-9; how it was run: as §4
[17] = system: Protein cereblon/Epidermal growth factor receptor (Homo sapiens), P00533+Q96SW2 [UNDEFINED MUTATION]; test: Protac activity at CRBN/EGFR exon 19 deletion mutant in human PC9 cells assessed as induction of degradation of EGFR at 0.3 uM incubated for 24 hrs by DAPI-staining based immunofluorescence microscopy; type: cell-based; conditions: PC-9
PC-9 [18] = test: Induction of apoptosis in human PC9 cells harboring EGFRDel19 mutant at 0.5 uM incubated for 24 hrs by confocal microscopy relative to control; type: functional
How it was run: (§6)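 PC9 cells were exposed to 0.5 μM test agent for 24 h. Cell cycle distribution and apoptosis were then read on an ImageXpress Micro Confocal/Widefield high-content imaging system.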

[19] = system: Protein cereblon/Epidermal growth factor receptor (Homo sapiens), P00533+Q96SW2 [UNDEFINED MUTATION]; test: Protac activity at CRBN/EGFR exon 19 deletion mutant in human PC9 cells assessed as induction of degradation of EGFR at 0.3 uM pretreated with proteasome inhibitor, MG-132 for 2 hrs followed by incubation with compound for 6 hrs by Western blot analysis; type: cell-based; conditions: PC-9
How it was run: (§7)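 PC9 cells pretreated for 2 h with proteasome inhibitor MG-132 (10 μM) or lenalidomide (10 μM), then given 0.3 μM PROTAC for 6 h. EGFR levels read by western blot.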

[20] = system: Protein cereblon/Epidermal growth factor receptor (Homo sapiens), P00533+Q96SW2 [UNDEFINED MUTATION]; test: Protac activity at CRBN/EGFR exon 19 deletion mutant in human PC9 cells assessed as induction of degradation of EGFR at 0.3 uM pretreated with proteasome inhibitor, lenalidomide for 2 hrs followed by incubation with compound for 6 hrs by Western blot analysis; type: cell-based; conditions: PC-9; how it was run: as §7
PC-9 [21] = test: Induction of cell cycle arrest in human PC9 cells harboring EGFRDel19 mutant assessed as accumulation in G0/G1 phase at 0.5 uM incubated for 24 hrs by confocal microscopy; type: functional, cell-based; how it was run: as §6

How did the pIC50 (PC-9 [1]) turn out when C=CC(=O)Nc1cc(Nc2nccc(-c3cn(C)c4ccccc34)n2)c(OC)cc1N(C)CCN(C)CCOCCOCC(=O)Nc1cccc2c1CN(C1CCC(=O)NC1=O)C2=O (stereo not drawn) was run?
Its pIC50 is 5.85.

And the Activity [2]?
The Activity was “Active”.

What about the pIC50 (NCI-H1975) of the same molecule?
Its pIC50 is 5.86.

What about the Activity [3] of the same molecule?
The Activity was “Active”.

What about the pIC50 (HCC827) of the same molecule?
The pIC50 was 5.73.

With C=CC(=O)Nc1cc(Nc2nccc(-c3cn(C)c4ccccc34)n2)c(OC)cc1N(C)CCN(C)CCOCCOCCOCCOCC(=O)Nc1cccc2c1CN(C1CCC(=O)NC1=O)C2=O (stereo not drawn) as the molecule, how does the fold change (FC) [4] read?
The fold change (FC) was 0.57.

What about the fold change (FC) [5] of the same molecule?
Its fold change (FC) is 1.39.

And the pIC50 (PC-9 [1])?
Its pIC50 is 6.38.

And the fold change (FC) [6]?
The fold change (FC) was 0.52.

And the fold change (FC) [7]?
Its fold change (FC) is 0.39.

And the fold change (FC) [8]?
Its fold change (FC) is 0.49.

And the fold change (FC) [9]?
Its fold change (FC) is 0.96.

And the fold change (FC) [10]?
The fold change (FC) was 1.01.

And the fold change (FC) [11]?
The fold change (FC) was 0.82.

What about the Activity [12] of the same molecule?
The Activity was “Dose-dependent effect”.

What about the DC50 [13] of the same molecule?
The DC50 was 0.161 µM.

What about the Emax [14] of the same molecule?
The Emax was 56 to 68%.

What about the fold change (FC) [15] of the same molecule?
The fold change (FC) was 0.32 to 0.44.

And the fold change (FC) [16]?
Its fold change (FC) is 0.61.

What about the Activity [17] of the same molecule?
The Activity was “Active”.

What about the Activity (PC-9 [18]) of the same molecule?
The Activity was 38.6%.

And the Activity [19]?
The Activity was “inactive”.

And the Activity [2]?
The Activity was “Active”.

And the pIC50 (NCI-H1975)?
Its pIC50 is 6.18.

What about the Activity [3] of the same molecule?
The Activity was “Active”.

And the pIC50 (HCC827)?
The pIC50 was 5.87.

What about the Activity [20] of the same molecule?
The Activity was “inactive”.

What about the Activity (PC-9 [21]) of the same molecule?
Its Activity is “Active”.

C=CC(=O)Nc1cc(Nc2nccc(-c3cn(C)c4ccccc34)n2)c(OC)cc1N(C)CCN(C)CCOCCOCCOCC(=O)Nc1cccc2c1CN(C1CCC(=O)NC1=O)C2=O (stereo not drawn) was tested. Which pIC50 (PC-9 [1]) did it give?
Its pIC50 is 5.95.

And the Activity [2]?
Its Activity is “Active”.

What about the pIC50 (NCI-H1975) of the same molecule?
Its pIC50 is 5.77.

What about the Activity [3] of the same molecule?
Its Activity is “Active”.

What about the pIC50 (HCC827) of the same molecule?
The pIC50 was 5.79.
